miR-122 sensor = miR-122 inhibition in Huh7 cells; Huh7 miR-122 Renilla luciferase sensor, 48 h; neutral wells = 0, positive control = 100; activation (reporter increase), % at 12.5 µM; 0.3% of 340,000 active;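 active means mean replicate activation score at least 90 and every replicate individually at or above 90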;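 further: higher luciferase means less miR-122 activity so hits act as miR-122 inhibitors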
SIRT5 inh = sirtuin-5 (human) deacylase inhibition. Q9NXA8. Purified SirT5, succinyl-peptide AMC, trypsin-coupled fluorescence. inhibition, % at 15 µM. 1.1% of 330,000 active. AID 652115; in the data active means inhibition above about 15%
FGF22 binding = shifts melting point of recombinant human FGF22; Q9HCT0; recombinant FGF22 thermal shift, SYPRO orange fluorescence; percent of sucrose octasulfate shift, DMSO zero; activity (Tm shift, normalised), % at 9.99 µM; 1.5% of 340,000 active; AID 651658;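 active means mean Tm shift, scaled 0 neutral to 100 positive control, at about 1.3% or above, every replicate too, limit read from the data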
S100A4 MyoIIA = blocks human S100A4 binding to myosin IIA peptide | P26447 | S100A4/TAMRA-MyoIIA peptide fluorescence polarization | inhibition, % at 10.7 µM | 0.14% of 360,000 active;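 active means mean inhibition of at least 70% across replicates, with every replicate also reaching that level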
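Assay system: human S100A4 monomer with TAMRA-labelled myosin IIA peptide / Buffer or medium: Calcium-containing HEPES buffer, pH 7.2 / Reagent: TAMRA-labelled myosin IIA heavy-chain peptide probe, 5 nM / Compound: one dose per compound / Timing: polarization read 5 min after assay mix addition, stable 5–60 min / Benchmarks: neutral control DMSO, positive control TFP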
E-selectin induc = E-selectin induction on HUVECs; P16581; HUVEC E-selectin immunofluorescence imaging; normalized: neutral wells 0, TNF-alpha wells 100; activation, % at 7.58 µM; 0.37% of 260,000 active; AID 686992;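 active means mean E-selectin-positive cell signal at least 10% of the positive control, reached in at least 60% of replicates, without over 20% cell loss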
Target sequence (P16581 whole entry, looked up): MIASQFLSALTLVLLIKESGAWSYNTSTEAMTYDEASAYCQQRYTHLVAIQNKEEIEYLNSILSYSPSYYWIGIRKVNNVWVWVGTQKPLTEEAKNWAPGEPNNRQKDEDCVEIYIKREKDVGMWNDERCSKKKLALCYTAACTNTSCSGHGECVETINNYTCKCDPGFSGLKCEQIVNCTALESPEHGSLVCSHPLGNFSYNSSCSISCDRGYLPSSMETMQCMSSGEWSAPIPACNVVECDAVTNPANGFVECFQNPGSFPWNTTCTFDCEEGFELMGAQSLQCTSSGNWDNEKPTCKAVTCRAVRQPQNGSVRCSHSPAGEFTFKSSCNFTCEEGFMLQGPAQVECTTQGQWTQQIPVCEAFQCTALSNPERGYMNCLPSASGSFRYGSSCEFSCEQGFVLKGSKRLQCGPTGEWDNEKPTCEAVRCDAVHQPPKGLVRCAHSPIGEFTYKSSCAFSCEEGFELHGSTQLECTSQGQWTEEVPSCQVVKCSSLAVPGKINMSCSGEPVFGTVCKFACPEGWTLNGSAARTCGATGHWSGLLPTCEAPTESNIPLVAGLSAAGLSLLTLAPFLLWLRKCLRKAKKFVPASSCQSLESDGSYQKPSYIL
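Material: HUVEC primary endothelial cells; Amount: 3,000 cells per well; Dosing: single concentration; Medium: EGM-2 growth medium on 0.1% gelatin-coated wells; Read-out basis: percent E-selectin-positive cells; Signal: immunofluorescence imaging; Control set: TNF-alpha, DMSO.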
Active calls of the source: *; nt = no result shown; [ ] = remark or other dose. Compounds with a hit are over-represented: about 2.5% of the library has one in this group of screens.

SMILES	miR-122 sensor	SIRT5 inh	FGF22 binding	S100A4 MyoIIA	E-selectin induc
O=C(C1CCOCC1)N1[C@H](CO)[C@@H](c2ccccc2)C12CN(Cc1cccnc1)C2	nt	-1	0	-8	0
Cc1cccc(Nc2ncnc3onc(-c4ccc(F)cc4)c23)c1C	nt	16*	0	-2	0
COc1ccc(-c2cnc3c(c2)C(=O)N([C@H](C)CO)C[C@H](C)[C@H](CN(C)S(=O)(=O)c2ccc(C#N)cc2)O3)cc1	-18[16.7 µM]	5	0	45	0
COc1cccc(NC(=O)N2CC3(C2)[C@@H](c2ccccc2)[C@@H](CO)N3C(=O)C2CCCC2)c1	nt	1	nt	8	0
C[C@@H]1CN([C@H](C)CO)S(=O)(=O)c2ccc(C#Cc3cccc(F)c3)cc2O[C@@H]1CN(C)S(=O)(=O)c1ccccc1F	21[16.7 µM]	18*	0	1	-1
COc1ccc(CN(C)C[C@@H]2OCCCC[C@H](C)Oc3ccc(NC(=O)c4ccncc4)cc3C(=O)N([C@@H](C)CO)C[C@H]2C)cc1	nt	-2	0	5	0
C=CCn1c(SCc2ccc(Cl)cc2)nc2cc(C(=O)N3CCC(C(N)=O)CC3)ccc2c1=O	9	1	21*	-14	3
O=C1c2ccccc2CCC12OC2c1ccncc1 (stereo not given)	2	-4	0	-6	nt
C[C@@H]1CN([C@H](C)CO)C(=O)c2cccc(NC(=O)C3CC3)c2O[C@H]1CN(C)C	-2[16.7 µM]	5	0	-2	-8
CC(=O)N(C)C[C@@H]1Oc2ncc(-c3ccccc3C)cc2C(=O)N([C@H](C)CO)C[C@H]1C	-6[16.7 µM]	32*	0	1	0
c1ccc(CCn2nnc3ccccc32)cc1	-1	20*	0	-7	nt
CC1(c2ccccc2)NC(=O)N(N)C1=O (stereo not given)	1	-1	43*	-3	nt
C[C@@H]1CN([C@@H](C)CO)C(=O)c2cccc(NS(C)(=O)=O)c2O[C@@H]1CN(C)Cc1ccccc1	-3[16.7 µM]	2	0	1	0
O=C(CCS(=O)(=O)Cc1ccccc1F)NCCc1ccc(Cl)cc1	2	17*	0	3	nt
Cn1c(=O)c2[nH]c(CCNC(=O)c3ccccc3)nc2n(C)c1=O	-9	nt	43*	1	1
Cc1noc(C)c1NC(=O)N(C)C[C@@H]1OCCCC[C@@H](C)Oc2ccc(NC(=O)Nc3cccc4ccccc34)cc2C(=O)N([C@@H](C)CO)C[C@@H]1C	nt	nt	nt	-6	nt
Cc1ccc(S(=O)(=O)n2nc(C)c(Br)c2C)c(C)c1C	105*	nt	nt	nt	nt
O=C1CN(C(=O)NCC(=O)N[C@H](C(=O)O)c2ccccc2)c2ccccc2N1	nt	18*	0	-1	nt
Cc1ccc2c(C)c(C(=O)NCc3ccc(S(N)(=O)=O)cc3)oc2c1C	nt	0	43*	2	nt
O=C(CN1CCN(Cc2ccccc2)CC1)NC(=O)NCc1ccco1	-12	nt	nt	nt	nt
COCC(=O)N1CC2(C1)CN(C(=O)Nc1ccccc1F)[C@@H](CO)c1c2c2ccc(OC)cc2n1C	nt	nt	0	nt	0
CCC(=O)N(C)C[C@@H]1Oc2cc(C3=CCCCC3)ccc2S(=O)(=O)N([C@H](C)CO)C[C@H]1C	5[16.7 µM]	nt	nt	nt	-1
CCc1ccc(-c2cc(C)no2)cc1S(=O)(=O)NCc1ccccc1OC	109*	2	0	15	nt
COc1cc(C(=O)Nc2cccc(-c3nnc(-c4ccco4)o3)c2)ccc1OC(C)=O	nt	-1	44*	-8	1

High-throughput results as filed in PubChem BioAssay.
